From ChEMBL document CHEMBL1914352, “Design, synthesis, docking, and biological evaluation of novel diazide-containing isoxazole- and pyrazole-based histone deacetylase probes” (J Med Chem, 2011)
Active and inactive are the calls of the source. The rule behind the calls is not given here.

Tests used:
[1] = target: Histone deacetylase 3/Nuclear receptor corepressor 2 (HDAC3/NCoR2) (Homo sapiens, UniProt O15379); assay: Inhibition of human recombinant HDAC3/NCoR2 using fluorophore-conjugated substrate Boc-L-Lys(Ac)-AMC; format: protein-complex assay
Histone deacetylase 3/Nuclear receptor corepressor 2 (HDAC3/NCoR2), sequence (O15379 whole entry): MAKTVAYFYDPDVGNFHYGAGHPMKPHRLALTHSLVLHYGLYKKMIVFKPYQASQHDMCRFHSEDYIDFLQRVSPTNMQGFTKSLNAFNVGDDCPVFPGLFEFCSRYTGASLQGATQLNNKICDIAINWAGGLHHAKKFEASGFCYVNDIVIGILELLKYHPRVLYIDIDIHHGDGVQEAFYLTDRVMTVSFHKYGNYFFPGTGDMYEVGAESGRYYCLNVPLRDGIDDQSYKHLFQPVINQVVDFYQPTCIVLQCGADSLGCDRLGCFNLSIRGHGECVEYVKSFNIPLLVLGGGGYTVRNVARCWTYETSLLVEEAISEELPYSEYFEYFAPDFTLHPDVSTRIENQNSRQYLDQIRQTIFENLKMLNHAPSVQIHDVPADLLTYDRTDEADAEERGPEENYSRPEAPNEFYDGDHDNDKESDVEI
Histone deacetylase 3/Nuclear receptor corepressor 2 (HDAC3/NCoR2), sequence (Q9Y618 whole entry, further chain): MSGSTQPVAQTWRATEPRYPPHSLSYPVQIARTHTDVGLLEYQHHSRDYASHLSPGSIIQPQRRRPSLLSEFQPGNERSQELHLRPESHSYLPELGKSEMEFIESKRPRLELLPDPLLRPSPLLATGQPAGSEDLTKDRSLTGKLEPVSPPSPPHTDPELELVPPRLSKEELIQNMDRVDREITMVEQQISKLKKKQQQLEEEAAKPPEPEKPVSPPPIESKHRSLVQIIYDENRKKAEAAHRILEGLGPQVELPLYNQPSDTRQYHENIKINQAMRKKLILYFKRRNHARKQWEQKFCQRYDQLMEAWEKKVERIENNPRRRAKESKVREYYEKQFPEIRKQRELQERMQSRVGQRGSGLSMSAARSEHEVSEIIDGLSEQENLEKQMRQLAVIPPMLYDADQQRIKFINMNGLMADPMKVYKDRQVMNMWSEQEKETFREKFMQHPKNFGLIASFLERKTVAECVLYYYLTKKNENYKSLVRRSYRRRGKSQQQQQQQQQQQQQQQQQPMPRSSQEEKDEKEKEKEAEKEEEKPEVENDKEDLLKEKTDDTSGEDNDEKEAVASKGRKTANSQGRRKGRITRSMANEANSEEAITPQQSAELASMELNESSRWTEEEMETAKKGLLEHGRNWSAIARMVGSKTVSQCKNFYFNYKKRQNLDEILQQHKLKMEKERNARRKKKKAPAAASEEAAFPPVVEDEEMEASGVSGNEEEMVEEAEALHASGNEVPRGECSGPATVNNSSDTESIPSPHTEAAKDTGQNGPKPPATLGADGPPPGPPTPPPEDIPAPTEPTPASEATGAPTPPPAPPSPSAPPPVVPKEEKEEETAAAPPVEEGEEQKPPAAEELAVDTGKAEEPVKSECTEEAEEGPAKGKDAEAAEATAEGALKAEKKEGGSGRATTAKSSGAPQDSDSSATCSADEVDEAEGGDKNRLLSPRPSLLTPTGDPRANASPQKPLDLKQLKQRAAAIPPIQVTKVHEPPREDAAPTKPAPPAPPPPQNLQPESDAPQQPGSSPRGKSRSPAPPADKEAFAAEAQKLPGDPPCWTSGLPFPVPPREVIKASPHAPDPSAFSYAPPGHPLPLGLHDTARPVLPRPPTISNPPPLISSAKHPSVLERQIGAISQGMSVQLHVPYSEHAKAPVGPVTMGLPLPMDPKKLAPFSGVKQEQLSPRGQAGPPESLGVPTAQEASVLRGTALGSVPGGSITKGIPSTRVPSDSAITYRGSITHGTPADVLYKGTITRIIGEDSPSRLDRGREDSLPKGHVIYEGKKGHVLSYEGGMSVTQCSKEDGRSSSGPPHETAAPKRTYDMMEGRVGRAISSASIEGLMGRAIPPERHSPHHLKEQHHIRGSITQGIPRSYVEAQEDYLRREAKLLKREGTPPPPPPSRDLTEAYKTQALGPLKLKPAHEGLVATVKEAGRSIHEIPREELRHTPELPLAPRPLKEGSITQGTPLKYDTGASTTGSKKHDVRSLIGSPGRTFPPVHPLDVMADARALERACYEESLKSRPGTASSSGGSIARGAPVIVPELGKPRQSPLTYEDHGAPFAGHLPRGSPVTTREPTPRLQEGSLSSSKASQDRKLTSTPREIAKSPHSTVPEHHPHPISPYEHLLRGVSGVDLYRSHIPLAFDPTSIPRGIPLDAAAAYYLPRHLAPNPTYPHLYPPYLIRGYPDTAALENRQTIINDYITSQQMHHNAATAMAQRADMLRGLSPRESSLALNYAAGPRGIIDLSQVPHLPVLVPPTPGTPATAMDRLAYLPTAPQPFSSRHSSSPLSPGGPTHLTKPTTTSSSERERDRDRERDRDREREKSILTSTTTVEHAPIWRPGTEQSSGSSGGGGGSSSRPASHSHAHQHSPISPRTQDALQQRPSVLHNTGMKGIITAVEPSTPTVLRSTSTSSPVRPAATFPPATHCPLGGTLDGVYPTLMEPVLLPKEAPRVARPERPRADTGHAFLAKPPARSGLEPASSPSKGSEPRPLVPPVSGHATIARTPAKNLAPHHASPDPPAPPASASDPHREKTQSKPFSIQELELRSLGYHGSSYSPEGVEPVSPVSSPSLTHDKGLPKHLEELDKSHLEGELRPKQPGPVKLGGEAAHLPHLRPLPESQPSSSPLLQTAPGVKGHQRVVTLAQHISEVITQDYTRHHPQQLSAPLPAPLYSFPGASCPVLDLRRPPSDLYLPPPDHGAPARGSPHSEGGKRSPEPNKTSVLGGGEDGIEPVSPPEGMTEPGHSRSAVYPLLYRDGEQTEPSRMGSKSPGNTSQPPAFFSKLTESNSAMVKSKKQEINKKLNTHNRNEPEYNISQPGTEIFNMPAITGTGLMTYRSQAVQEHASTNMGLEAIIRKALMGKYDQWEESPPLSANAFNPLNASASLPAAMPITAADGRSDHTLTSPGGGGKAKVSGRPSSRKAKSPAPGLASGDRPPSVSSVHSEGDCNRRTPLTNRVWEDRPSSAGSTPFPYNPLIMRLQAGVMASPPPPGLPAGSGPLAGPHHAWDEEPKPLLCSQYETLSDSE

[2] = system: SH-SY5Y; assay: cells; format: functional, cell-based; conditions: Homo sapiens, 48 h
[3] = system: HeLa; assay: cells; format: functional, cell-based; conditions: Homo sapiens, 48 h
[4] = system: SH-SY5Y; assay: cells; format: functional, cell-based; conditions: Homo sapiens, 24 h
[5] = system: HeLa; assay: cells; format: functional, cell-based; conditions: Homo sapiens, 24 h
[6] = system: SH-SY5Y; assay: Neuroprotective activity against LY294002-induced stress in retinoic acid-differentiated human SH-SY5Y cells assessed as cell survival at 0.5 to 20 uM; format: functional, cell-based
Procedure, shortened: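 SH-SY5Y cells pre-differentiated with retinoic acid, seeded at 2×10^4 cells/well in 1% FBS medium with 5 µM retinoic acid. After 24 h, medium changed to phenol red free 1% FBS medium with 5 µM retinoic acid plus vehicle (DMSO) or 0.5–50 µM inhibitor (final), with or without 100 µM LY294002. Viability by XTT after 24 h. Expressed as percent survival relative to vehicle, four replicates ± SD. Analysed by one-way ANOVA with Dunnett's test.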

[7] = system: SH-SY5Y; assay: cells; format: functional, cell-based; conditions: Homo sapiens, 72 h
[8] = system: HepG2; assay: cells; format: functional, cell-based; conditions: Homo sapiens, HepG2, 72 h
[9] = system: SH-SY5Y; assay: Cytotoxicity against retinoic acid-differentiated human SH-SY5Y cells assessed as cell survival at 20 uM; format: cell-based
Procedure, shortened: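 SH-SY5Y cells are differentiated for 7–8 days in 1% FBS medium with 10 µM retinoic acid, then seeded at 2×10^4 cells/well in 1% FBS medium with 5 µM RA. After 24 h they go into phenol-red-free 1% FBS/RA medium with DMSO or 0.5–50 µM inhibitor, without or with 100 µM LY294002, for 24 h. Readout: XTT viability as % survival vs vehicle, four replicates ± SD, one-way ANOVA with Dunnett.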

[10] = system: HeLa; assay: cells; format: functional, cell-based; conditions: Homo sapiens, 72 h
[11] = system: HepG2; assay: cells; format: functional, cell-based; conditions: Homo sapiens, HepG2, 24 h
[12] = system: HepG2; assay: cells; format: functional, cell-based; conditions: Homo sapiens, HepG2, 48 h
[13] = target: T1, Histone deacetylase 8 (Homo sapiens, UniProt Q9BY41); assay: Inhibition of human recombinant HDAC8 using Fluor de Lys as substrate
T1 sequence (Q9BY41 whole entry): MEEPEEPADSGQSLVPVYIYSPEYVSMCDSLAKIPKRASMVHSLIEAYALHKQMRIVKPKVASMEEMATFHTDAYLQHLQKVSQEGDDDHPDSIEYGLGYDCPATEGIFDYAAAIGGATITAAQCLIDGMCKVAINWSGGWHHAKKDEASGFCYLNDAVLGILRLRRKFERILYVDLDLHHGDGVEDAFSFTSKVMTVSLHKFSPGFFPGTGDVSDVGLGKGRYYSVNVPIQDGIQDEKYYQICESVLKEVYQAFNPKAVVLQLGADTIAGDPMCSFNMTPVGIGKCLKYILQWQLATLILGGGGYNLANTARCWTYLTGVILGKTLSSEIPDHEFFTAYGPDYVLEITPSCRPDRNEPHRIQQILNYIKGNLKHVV

[14] = system: HepG2; assay: Induction of apoptosis in human HepG2 cells assessed as hyperacetylation of p53 after 24 hrs by Western blot analysis; format: functional, cell-based
Procedure, shortened: (§1)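 HepG2 cells are seeded at 2.7×10^5 cells/well in D7 medium (DMEM, 7% FBS), refed after 24 h, and after 1 h at 37 °C treated with DMSO or 1, 5 or 10 µM inhibitor. Lysis is in ice-cold 1% CHAPSO buffer (50 mM Hepes pH 7.4), 45 min at 4 °C. Immunoblots are probed for cleaved caspase 3 Asp175, acetyl-Lys373 p53, total p53 and GAPDH, detected by chemiluminescence, with band densitometry.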

[15] = system: HepG2; assay: Induction of apoptosis in human HepG2 cells assessed as hyperacetylation of p53 at 1 to 10 uM by Western blot analysis; format: functional, cell-based; procedure, shortened: as §1
[16] = system: HepG2; assay: Induction of apoptosis in human HepG2 cells assessed as cleavage of caspase 3 at 1 to 10 uM after 14 hrs by Western blot analysis; format: functional, cell-based; procedure, shortened: as §1
[17] = system: HepG2; assay: Induction of apoptosis in human HepG2 cells assessed as cleavage of caspase 3 at 1 to 10 uM after 24 hrs by Western blot analysis; format: functional, cell-based; procedure, shortened: as §1
[18] = target: Matrix metalloproteinase-14 (Homo sapiens, UniProt P50281); assay: Inhibition of MMP14
[19] = target: Stromelysin-1 (Homo sapiens, UniProt P08254); assay: Inhibition of MMP3
Stromelysin-1, sequence (P08254 whole entry): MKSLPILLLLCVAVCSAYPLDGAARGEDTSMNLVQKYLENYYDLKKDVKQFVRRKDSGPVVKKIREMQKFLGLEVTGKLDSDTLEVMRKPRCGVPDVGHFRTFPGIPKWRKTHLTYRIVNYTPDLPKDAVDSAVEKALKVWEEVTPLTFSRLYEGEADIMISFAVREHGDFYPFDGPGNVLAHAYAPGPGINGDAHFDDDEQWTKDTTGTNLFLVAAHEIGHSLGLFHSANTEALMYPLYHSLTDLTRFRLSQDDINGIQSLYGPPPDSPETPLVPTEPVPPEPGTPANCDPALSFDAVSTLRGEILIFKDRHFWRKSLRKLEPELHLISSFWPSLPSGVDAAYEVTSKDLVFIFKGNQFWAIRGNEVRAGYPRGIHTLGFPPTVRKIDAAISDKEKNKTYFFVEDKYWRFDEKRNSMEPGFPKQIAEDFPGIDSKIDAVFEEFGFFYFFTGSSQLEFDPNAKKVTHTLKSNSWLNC

[20] = target: T2, Histone deacetylase (Homo sapiens) (UniProt Q13547+O15379+Q9UBN7+Q92769+Q9UQL6+Q8WUI4+Q9BY41+Q96DB2+P56524+Q9UKV0+Q969S8); assay: Inhibition of HDAC in retinoic acid-differentiated human SH-SY5Y cells assessed as increase in histone H4 acetylation at 1 uM after 24 hrs by Western blot analysis; format: cell-based
[21] = target: T2, Histone deacetylase (Homo sapiens); assay: Inhibition of HDAC in retinoic acid-differentiated human SH-SY5Y cells assessed as increase in histone H4 acetylation at 1 uM after 24 hrs by Western blot analysis in presence of 100 uM LY294002; format: cell-based

SMILES: [N-]=[N+]=Nc1ccc(Cn2cc(NC(=O)CCCCCCC(=O)NO)cn2)cc1
- IC50 [1]: 0.022 µM
- EC50 [2]: 23.6 µM
- EC50 [3]: 9.9 µM
- EC50 [4]: > 50 µM
- EC50 [5]: 38.3 µM
- Activity [6]: inactive
- EC50 [7]: 23.1 µM
- EC50 [8]: 5.9 µM
- Activity [9]: Non-toxic
- EC50 [10]: 4.6 µM
- EC50 [11]: > 50 µM
- EC50 [12]: 12.7 µM
- IC50 [13]: 0.028 µM

SMILES: O=C(CCCCCCC(=O)Nc1ccccc1)NO
- Activity [14]: inactive
- Activity [15]: inactive
- Activity [16]: Active
- Activity [17]: Active

SMILES: O=C(CCCCCCC(=O)Nc1cnn(Cc2ccccc2)c1)NO
- IC50 [1]: 0.044 µM
- EC50 [2]: 22.7 µM
- EC50 [3]: 10.6 µM
- EC50 [4]: > 50 µM
- EC50 [5]: 46.6 µM
- Activity [6]: inactive
- EC50 [7]: 23.2 µM
- EC50 [8]: 5.5 µM
- Activity [9]: Non-toxic
- EC50 [10]: 5.5 µM
- EC50 [11]: > 50 µM
- EC50 [12]: 12.6 µM
- IC50 [13]: 0.076 µM

SMILES: O=C(CCCCCCC(=O)Nc1cnn(Cc2ccc([N+](=O)[O-])cc2)c1)NO
- IC50 [1]: 0.059 µM
- IC50 [13]: 0.082 µM

SMILES: [N-]=[N+]=NCc1cc(N=[N+]=[N-])cc(C(=O)Nc2ccc(Cn3cc(NC(=O)CCCCCCC(=O)NO)cn3)cc2)c1
- IC50 [1]: 0.432 µM
- IC50 [13]: 0.487 µM

SMILES: CC(C)(C)OC(=O)Nc1ccc(Cn2cc(NC(=O)CCCCCCC(=O)NO)cn2)cc1
- IC50 [1]: 0.191 µM
- IC50 [13]: 0.147 µM

SMILES: [N-]=[N+]=NCc1cc(COc2ccc(NC(=O)CCCCCCC(=O)NO)cc2)cc(N=[N+]=[N-])c1
- IC50 [1]: 1.48 µM

SMILES: CNC(=O)[C@H](Cc1c[nH]c2ccccc12)NC(=O)[C@@H](CC(=O)NO)CC(C)C [ILOMASTAT]
- IC50 [18]: 0.00041 µM
- IC50 [19]: 0.00762 µM

SMILES: [N-]=[N+]=Nc1ccc(-c2cc(C(=O)NCCCCCCC(=O)NO)no2)cc1
- IC50 [1]: 0.073 µM
- inhibition [20]: Active
- inhibition [21]: Active
- IC50 [13]: 0.707 µM
